Assay results taken from ChEMBL document CHEMBL3600334, “Neolignans from Aristolochia fordiana Prevent Oxidative Stress-Induced Neuronal Death through Maintaining the Nrf2/HO-1 Pathway in HT22 Cells” (J Nat Prod, 2015).
Activity calls are given as the source filed them. No cut-off for these calls is given here.

Columns and labels:
HT-22 [1] = assay: Cytotoxicity against mouse HT22 cells assessed as cell viability at 30 uM after 24 hrs by MTT assay; assay type: cell-based; conditions: ht-22, 24 h
How it was run: (§1)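 HT22 mouse hippocampal cells in DMEM/10% FBS, 37 °C, 5% CO2, seeded 10 000 cells/well and grown 24 h. Compounds added from DMSO stock (0.1% DMSO vehicle) for 24 h. MTT (5 mg/mL) 2 h at 37 °C, formazan dissolved in DMSO, OD 570 nm. Expressed as fold of untreated control; n = 6 wells.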

HT-22 [2] = assay: Effect on Nrf2/HO-1 protein expression in mouse HT22 cells at 30 uM after 12 hrs by Western blotting assay
HT-22 [3] = assay: Neuroprotective activity in mouse HT22 cells assessed as decrease of glutamate-induced increase in LDH level at 30 uM pretreated 30 mins before glutamate challenge measured after 24 hrs
HT-22 [4] = assay: Neuroprotective activity in mouse HT22 cells assessed as protection against glutamate-induced change in cell morphology at 1 to 30 uM pretreated 30 mins before glutamate challenge measured after 24 hrs by MTT assay; assay type: functional, cell-based; conditions: in the assay text read “by photomicroscopy” for “by MTT assay”
How it was run: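 HT22 cells given compounds 30 min before 2 mM glutamate for 24 h. Morphology then photographed under a photomicroscope.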

HT-22 [5] = assay: Neuroprotective activity in mouse HT22 cells assessed as decrease of glutamate-induced ROS production at 30 uM pretreated 30 mins before glutamate challenge measured after 12 hrs using H2DCF-DA staining by fluorescence assay; assay type: functional, cell-based
How it was run: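 HT22 cells given 30 μM compound 30 min before 2 mM glutamate for 12 h. After a PBS wash, stained with 10 μM H2-DCF-DA in serum-free medium, 25 min, 37 °C, dark. Cells photographed, then lysed in 1% Triton X-100/PBS 10 min at 37 °C. Fluorescence read at ex 490/em 525 nm, as percent of untreated control.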

HT-22 [6] = assay: Neuroprotective activity in mouse HT22 cells assessed as protection against glutamate-induced cell death pretreated 30 mins before glutamate challenge measured after 24 hrs by MTT assay; assay type: functional, cell-based
How it was run: (§2)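 HT22 cells seeded 10 000/well, 24 h. Compounds (0.1% DMSO vehicle) added 30 min before 2 mM glutamate, then 24 h. MTT (5 mg/mL) 2 h at 37 °C, formazan in DMSO, OD 570 nm. Fold of untreated control; mean ± SD, n = 6.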

HT-22 [7] = assay: Neuroprotective activity in mouse HT22 cells assessed as protection against glutamate-induced cell death at 1 to 30 uM pretreated 30 mins before glutamate challenge measured after 24 hrs by MTT assay; assay type: functional, cell-based; how it was run: as §2
HT-22 [8] = assay: Cytotoxicity against mouse HT22 cells assessed as […] at 30 uM after 24 hrs by MTT assay; assay type: cell-based; conditions: ht-22, 24 h; how it was run: as §1
HT-22 [9] = assay: Neuroprotective activity in mouse HT22 cells assessed as decrease of glutamate-induced decrease in Nrf2/HO-1 protein expression at 30 uM pretreated 30 mins before glutamate challenge measured after 12 hrs by Western blotting assay; assay type: functional, cell-based
HT-22 [10] = assay: Neuroprotective activity in mouse HT22 cells assessed as decrease of glutamate-induced decrease in Bcl-2 protein expression at 30 uM pretreated […] by Western blotting assay

| SMILES | Activity (HT-22 [1]) | Activity (HT-22 [2]) | Activity (HT-22 [3]) | Activity (HT-22 [4]) | Activity (HT-22 [5]) | Activity (HT-22 [6]) | Activity (HT-22 [7]) | Activity (HT-22 [8]) | Activity (HT-22 [9]) | Activity (HT-22 [10]) |
| --- | --- | --- | --- | --- | --- | --- | --- | --- | --- | --- |
| C/C=C/c1cc(OC)c2oc(-c3ccc(O)c(OC)c3)c(C)c2c1 | Non-toxic | inactive | Active | Active | Active | Dose-dependent effect | Active | Toxic | Active | Active |
| C/C=C/c1cc(OC)c2oc(-c3ccc(O)cc3)c(C)c2c1 | Non-toxic | inactive | Active | Active | Active | Dose-dependent effect | Active |  | Active | Active |
| COc1cc([C@H]2O[C@@H](c3ccc(O)c(OC)c3)[C@@H](C)[C@@H]2C)ccc1O | Non-toxic | inactive | Active | Active | Active | Dose-dependent effect | Active |  | Active | Active |
| C/C=C/c1cc(OC)c2c(c1)[C@@H](C)[C@H](c1ccc(O)c(OC)c1)O2 [LICARINE A] | Non-toxic | inactive | Active | Active | Active | Dose-dependent effect | Active |  | Active | Active |
| COc1cc([C@H]2O[C@@H](c3ccc(O)c(OC)c3)[C@H](C)[C@@H]2C)ccc1O [NECTANDRIN B] | Non-toxic | inactive | Active | Active | Active | Dose-dependent effect | Active |  | Active | Active |
| C/C=C/c1ccc2oc(-c3ccc(O)cc3)c(C)c2c1 [RATANIAPHENOL II] | Non-toxic | inactive | Active | Active | Active | Dose-dependent effect | Active | Toxic | Active | Active |
